ChEMBL document CHEMBL1130209, “A novel series of 2,5-substituted tryptamine derivatives as vascular 5HT1B/1D receptor antagonists” (J Med Chem, 1997)
Active and inactive are the calls of the source. The rule behind the calls is not given here.

Columns and labels:
Format in all cases: tissue-based
Conditions in all cases: Oryctolagus cuniculus, target entry is the homologue from another species
[1] = target: 5-hydroxytryptamine receptor 1B (Homo sapiens) (UniProt P28222); assay: Dissociation equilibrium constant against the vascular 5-hydroxytryptamine 1B like receptor in the rabbit saphenous vein
Sequence of 5-hydroxytryptamine receptor 1B (Homo sapiens) (P28222 whole entry): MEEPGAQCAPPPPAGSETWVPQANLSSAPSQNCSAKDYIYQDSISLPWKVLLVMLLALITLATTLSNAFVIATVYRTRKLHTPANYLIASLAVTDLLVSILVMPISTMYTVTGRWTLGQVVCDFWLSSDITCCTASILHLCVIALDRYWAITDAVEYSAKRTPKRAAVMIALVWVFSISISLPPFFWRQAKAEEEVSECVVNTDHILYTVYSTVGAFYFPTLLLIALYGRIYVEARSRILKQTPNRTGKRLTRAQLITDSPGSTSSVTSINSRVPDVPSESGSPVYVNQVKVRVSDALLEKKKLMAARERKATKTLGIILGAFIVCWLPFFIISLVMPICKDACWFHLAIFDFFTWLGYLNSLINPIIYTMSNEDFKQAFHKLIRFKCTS
Procedure, shortened: (§1)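 Saphenous vein rings (4–5 mm) from male New Zealand white rabbits, killed with pentobarbitone 80 mg/kg iv and exsanguination, mounted on tungsten wires. Phenoxybenzamine 0.3 μM for 30 min, washed out, 1 μM 5HT viability check. Cumulative 5HT curve, then after 60 min recovery a test compound curve. Non-agonists tested as 5HT antagonists, giving apparent pKB.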

[2] = target: 5-hydroxytryptamine receptor 2A (Homo sapiens) (UniProt P28223); assay: Dissociation equilibrium constant against the vascular 5-hydroxytryptamine 2A receptor in the rabbit […] aorta
Sequence of 5-hydroxytryptamine receptor 2A (Homo sapiens) (P28223 whole entry): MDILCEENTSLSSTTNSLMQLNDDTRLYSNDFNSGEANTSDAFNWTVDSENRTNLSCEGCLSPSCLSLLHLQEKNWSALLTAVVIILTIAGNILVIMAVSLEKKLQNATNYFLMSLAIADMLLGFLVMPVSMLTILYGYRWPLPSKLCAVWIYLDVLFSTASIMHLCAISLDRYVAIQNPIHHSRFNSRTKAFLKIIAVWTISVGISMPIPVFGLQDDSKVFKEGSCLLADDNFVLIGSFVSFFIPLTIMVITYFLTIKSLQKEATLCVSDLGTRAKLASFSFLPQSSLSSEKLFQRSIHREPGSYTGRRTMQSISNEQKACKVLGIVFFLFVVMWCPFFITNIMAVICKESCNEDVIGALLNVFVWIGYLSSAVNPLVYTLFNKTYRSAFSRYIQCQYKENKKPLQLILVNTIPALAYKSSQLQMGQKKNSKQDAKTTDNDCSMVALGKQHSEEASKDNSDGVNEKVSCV

[3] = target: 5-hydroxytryptamine receptor 1B (Homo sapiens) (UniProt P28222); assay: The dissociation equilibrium constant (pKB=-log KB) of compound was determined against the vascular 5-hydroxytryptamine 1B like receptor in the rabbit saphenous vein(RbSV); NS=non surmountable; procedure, shortened: as §1

Row | pKB [1] | pKB [2] | pKB [3] | SMILES
1 | 6.97 | < 5 |  | COC(=O)c1[nH]c2ccc(CCN3C(=O)CNC3=O)cc2c1CCN(C)C
2 | 6.88 | 5.02 |  | COC(=O)c1[nH]c2ccc(CCN3C(=O)NC(C)(C)C3=O)cc2c1CCN(C)C
3 | 6.1 | 5.5 |  | CCOC(=O)c1[nH]c2ccc(CCN3CCCC3=O)cc2c1CCN(C)C
4 | 5.62 | 5.62 |  | CC(C)OC(=O)c1[nH]c2ccc(CN3C(=O)NC(C)(C)C3=O)cc2c1CCN(C)C
5 | 7.3 | 6.2 |  | CCOC(=O)c1[nH]c2ccc(CCC3NC(=O)N(C)C3=O)cc2c1CCN(C)C (stereo unspecified)
6 | 6.45 | 5.03 |  | COC(=O)c1[nH]c2ccc(CN3C(=O)NC(C)(C)C3=O)cc2c1CCN(C)C
7 | 5.32 | 5.86 |  | CCOC(=O)c1[nH]c2ccc(CN3C(=O)CNC3=O)cc2c1CCN(C)C
8 | 5.41 | 5.15 |  | COC(=O)c1[nH]c2ccc(CN3C(=O)CNC3=O)cc2c1CCN(C)C
9 | 6.17 | < 5 |  | CN(C)CCc1c(C(=O)O)[nH]c2ccc(CCN3C(=O)CNC3=O)cc12
10 | 7.21 | 6.76 |  | CCOC(=O)c1[nH]c2ccc(CCC3COC(=O)N3)cc2c1CCN(C)C (stereo unspecified)
11 | 6.12 | 5.66 |  | CCOC(=O)c1[nH]c2ccc(CC3COC(=O)N3)cc2c1CCN(C)C (stereo unspecified)
12 | 6.78 | 6.3 |  | CCOC(=O)c1[nH]c2ccc(CCN3C(=O)CCC3=O)cc2c1CCN(C)C
13 | 6.85 | 6.57 |  | CC(C)OC(=O)c1[nH]c2ccc(CCN3C(=O)CNC3=O)cc2c1CCN(C)C
14 | 6.54 | 5.52 |  | CCOC(=O)c1[nH]c2ccc(CN3C(=O)NC(C)(C)C3=O)cc2c1CCN(C)C
15 | 7.91 | 7.3 |  | CN(C)CCc1c(C(=O)OCc2ccccc2)[nH]c2ccc(CCN3C(=O)CNC3=O)cc12
16 | 7.72 | 7.56 |  | CCOC(=O)c1[nH]c2ccc(CCN3C(=O)CSC3=O)cc2c1CCN(C)C
17 | 7.34 | 5.23 |  | CCOC(=O)c1[nH]c2ccc(CCN3C(=O)NC(C)(C)C3=O)cc2c1CCN(C)C

The remaining lines, values behind:

Row | SMILES | pKB [1] | pKB [2] | pKB [3]
18 | COC(=O)c1[nH]c2ccc(CCN3CCOC3=O)cc2c1CCN(C)C | 6 | < 5 | 
19 | CN(C)CCc1c(C#N)[nH]c2ccc(CC3COC(=O)N3)cc12 (stereo unspecified) | 4.8 | 4.6 | 
20 | COC(=O)c1[nH]c2ccc(CCC3COC(=O)N3)cc2c1CCN(C)C (stereo unspecified) | 6.61 | 5.88 | 
21 | CCOC(=O)c1[nH]c2ccc(CCN3C(=O)c4ccccc4C3=O)cc2c1CCN(C)C | 7.54 | 6.26 | 
22 | CCOC(=O)c1[nH]c2ccc(CCN3C(=O)CNC3=O)cc2c1C1=CCN(C)CC1 | 5.88 | < 5 | 
23 | COC(=O)c1[nH]c2ccc(CCN3C(=O)c4ccccc4C3=O)cc2c1CCN(C)C | 7.39 | 5.66 | 
24 | CCOC(=O)c1[nH]c2ccc(CCN3C(=O)c4ccccc4C3=O)cc2c1C1=CCN(C)CC1 | 6.42 | 5.02 | 
25 | CCOC(=O)c1[nH]c2ccc(CCN3C(=O)CNC3=O)cc2c1-c1ccncc1 | 5.29 | < 5 | 
26 | CC(C)OC(=O)c1[nH]c2ccc(CCN3C(=O)NC(C)(C)C3=O)cc2c1C1=CCN(C)CC1 | 6.34 | < 5 | 
27 | CC(C)OC(=O)c1[nH]c2ccc(CCN3C(=O)NC(C)(C)C3=O)cc2c1CCN(C)C | 6.82 | 5.8 | 
28 | COC(=O)c1[nH]c2ccc(CCN3C(=O)CNC3=O)cc2c1-c1ccncc1 |  | < 5 | inactive
29 | CN(C)CCc1c(C(N)=O)[nH]c2ccc(CC3COC(=O)N3)cc12 (stereo unspecified) | 4.75 | < 4.5 | 
30 | CC(C)OC(=O)c1[nH]c2ccc(CCN3C(=O)NC(C)(C)C3=O)cc2c1-c1ccncc1 | 5.25 | < 5 | 
31 | CN(C)CCc1c(Br)[nH]c2ccc(CC3COC(=O)N3)cc12 (stereo unspecified) | 5.86 | < 5 | 
32 | CN(C)CCc1c(C(=O)OC2CCCCC2)[nH]c2ccc(CCN3C(=O)NC(C)(C)C3=O)cc12 | 5.95 | 4.77 | 
33 | CCOC(=O)c1[nH]c2ccc(CCN3C(=O)CNC3=O)cc2c1C1CCN(C)CC1 | < 5 | < 5 | 
